# Compound activity from PubChem BioAssay.
# Compounds with a hit are over-represented: about 4.9% of the library has one in this group of screens.
# APP 5'UTR act: activates APP 5'UTR luciferase reporter | SH-SY5Y APP 5'UTR luciferase reporter, luminescence; zero percent = DMSO vehicle wells | activation, % at 2 µM | 1% of 190,000 active | AID 1276;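 active = activation above a set limit, based on mean plus 3 SD of controls, cut at about 140% in these data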
# NF-kB expr up: raises NF-kB expression in human neuronal cells; NF-kB reporter expression; stronger effect = higher value; AID 1239; 1.6% of 190,000 active; fold change at 12.5 µM; in the data active = fold change above about 3.3
# STAT1 act: activators of IFN-gamma induced STAT1 signaling | NIH 3T3 STAT1-luciferase reporter, luminescence; 100% = IFN-gamma alone, no compound | activation (% of control), % at 5.5 µM | 2.6% of 200,000 active | AID 932;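 active = activation above the screen-wide mean activation plus 3 SD, cut at about 130% in these data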;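 note: raw ratio to IFN-gamma control signal so 100% means no change and 0% no light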
# STAT3 inh-1: inhibitors of IL-6 induced STAT3 signaling; U3A cells, IL-6 STAT3-luciferase reporter, luminescence; host cell line lacks STAT1; inhibition, % at 5.5 µM; 0.89% of 190,000 active;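 active = inhibition above the mean inhibition across all screened compounds plus 3 SD, cut at about 44% in these data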;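 note: 0% = DMSO only wells and 100% = 100 µM nifuroxazide control wells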
# STAT1 inh: reduces IFN-gamma driven STAT1 reporter signal; AID 920; 0.35% of 200,000 active; NIH 3T3 STAT1-luciferase reporter, luminescence; inhibition, % at 5.5 µM;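 active = inhibition above a set limit, the mean inhibition across all tested compounds plus 3 SD, cut at about 34% in these data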;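 note: 0% = IFN-gamma with DMSO and 100% = IFN-gamma with 300 µM nifuroxazide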
# STAT3 activator: activators of IL-6 induced STAT3 signaling. activation (% of control), % at 5.6 µM. 0.91% of 190,000 active. U3A cells, IL-6 STAT3-luciferase reporter, luminescence; 100% = signal with IL-6 EC80 alone;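 active = activation above the screen-wide mean of compound activation plus 3 SD, cut at about 130% in these data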;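 note: 0% = background luminescence of wells with medium and substrate only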
#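 Assay system – human STAT1-deficient U3A cells with stable STAT3-luciferase reporter · Also added – IL-6 (33 ng/mL) · Schedule – compound 1 h, then IL-6 6 h at 37 °C · Technique – reporter luminescence signal · Evaluation – % activation versus median of IL-6-stimulated wells · Benchmarks – IL-6-only wells as 100% reference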
# STAT3 inh-2: STAT3 inhibition, confirmation assay; shares compounds with STAT3 inh-1; U3A cells, IL-6 STAT3 luciferase reporter, luminescence; cell line lacks STAT1; inhibition, % at 5.7 µM; 45% of 1,200 active;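 active = inhibition above the hit cutoff computed for the primary STAT3 screen, cut at about 44% in these data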;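 note: 0% = IL-6 plus DMSO and 100% = IL-6 plus nifuroxazide control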
# NFkB inh STAT3ct: inhibits NF-kappaB, counter-screen to STAT3 inhibitors; shares compounds with STAT3 inh-1; HEK293T NF-kB luciferase reporter, TNF-alpha induced; inhibition, % at 5.7 µM; 36% of 1,200 active; AID 1308;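 active = inhibition above the mean of solvent-only control wells plus 3 SD, cutoff set per campaign, cut at about 13% in these data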;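 note: 0% = TNF-alpha with DMSO and 100% = TNF-alpha with MG high control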
# STAT1 inh 2: inhibits STAT1, counter-screen to STAT3 inhibitors | shares compounds with STAT3 inh-1 | NIH 3T3 STAT1-luciferase reporter, IFN-gamma induced, luminescence | inhibition, % at 5.7 µM | 27% of 1,200 active | AID 1317;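 active = inhibition above the mean plus 3 SD of solvent-only control wells, limit set per screening run, cut at about 16% in these data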;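 note: 0% = DMSO with IFN-gamma and 100% = nifuroxazide control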
# Numbers without * were called inactive; / = no result shown; ! = repeats disagree.
SMILES,APP 5'UTR act,NF-kB expr up,STAT1 act,STAT3 inh-1,STAT1 inh,STAT3 activator,STAT3 inh-2,NFkB inh STAT3ct,STAT1 inh 2
Cc1ccc(C)c(/C(O)=C2\C(=O)C(=O)N(CCCN3CCOCC3)C2c2cccnc2)c1 (stereo unspecified),3,1.4,89,5,12,99,/,/,/
Cc1cc(C)c[n+](C(C)C(=O)c2ccc(-c3ccccc3)cc2)c1 (stereo unspecified),-6,0.39,85,22,16,82,/,/,/
O=C(CSCCO)Nc1ccc(C23CC4CC(CC(C4)C2)C3)cc1,-9,0.9,124,44*,-18,66,33,22*,-29
Cc1ccnc(SCC(=O)Nc2sc3c(c2C#N)CCCC3)n1,1,0.73,86,72*,15,39,57*,15*,17*
O=C(c1cc(-c2ccc(Cl)cc2Cl)on1)N1CCOCC1,196*,1.7,99,50*,2,60,22,-11,-89
COC(=O)c1sccc1N/N=C/c1cccc(OC)c1O,180*,3.6*,104,60*,-4,49,19,-9,-3
C/C(O)=C(/N=O)C(=O)Nc1ccccc1,11,1.1,111,1,-12,102,/,/,/
Cc1nc(NC(C)c2ccccc2)c2oc3ccccc3c2n1 (stereo unspecified),7,0.65,78,46*,24,63,29,-2,12
COc1ccccc1-c1cc(C(F)(F)F)nc(S(=O)(=O)CCCC(=O)NCc2ccc(F)cc2)n1,-24,1,69,13,32,92,/,/,/
COC(=O)c1nn(-c2ccc(-c3ccccc3)cc2)cc1O,156*,4.6*,96,74*,5,42,35,-3,-2
COc1ccc(Cn2c(=O)[nH]c3cc(C(=O)N4CCN(Cc5ccccc5)CC4)ccc3c2=O)cc1,4,0.89,98,64*,2,50,56*,16*,-7
CC(C)C(=O)Nc1ccc(NC(=O)c2ccccn2)cn1,101,1.9,92,53*,9,60,16,-22,-42
Oc1ccc(Nc2nc(-c3ccc4ccccc4c3)cs2)cc1,-2,2.8,109,8,-9,95,/,/,/
Cc1c(CN(C)C)c2c(n1Cc1ccccc1)C(=O)c1ccc(Br)cc1-2,4,0.96,99,6,1,101,/,/,/
Brc1ccc2ncnc(NCc3ccccc3)c2c1,-9,0.54,70,40,32,69,/,/,/
CCCCC1CCC(c2nc(-c3ccccn3)no2)CC1 (stereo unspecified),92,2.4,102,72*,-3,45,22,-39,-85
Cc1cc(C(=O)COc2cccnc2[N+](=O)[O-])c(C)n1-c1ccccc1,-21,1,96,60*,5,50,21,11,-39
O=C(O)c1cc(-c2ccc3c(c2)OCCO3)n[nH]1,6,0.99,101,0,-3,102,/,/,/
N=c1c2c(n(Cc3ccc(Cl)c(Cl)c3)c3c1CCC3)CCCC2,-12,0.9,75,61*,28,53,24,9,25*
c1ccc2c(c1)NCCS2,20,0.72,105,-2,-8,105,/,/,/
O=C(OCc1ccccc1)N1CCCC1/C=C/CN1CCOCC1 (stereo unspecified),-63,1.2,96,2,3,100,/,/,/
CC1(C)CC(N2CCN(c3ccccc3)CC2)=CC(=[N+]2CCCC2)C1,9,0.52,79,80*,24,37,77*,-2,27*
O=C(Cc1cccs1)Nc1cccc([N+](=O)[O-])c1,0,1.2,97,3,2,103,/,/,/
CC(C)(C)c1csc(NC(=O)c2ccncc2)n1,18,1.3,84,12,17,96,/,/,/
CCCOC(=O)c1ccc(OCC(O)Cn2c(C)nc3ccccc32)cc1 (stereo unspecified),0,1.4,77,61*,23,50,63*,20*,23*
SMILES,APP 5'UTR act,NF-kB expr up,STAT1 act,STAT3 inh-1,STAT1 inh,STAT3 activator,STAT3 inh-2,NFkB inh STAT3ct,STAT1 inh 2
O=C(CNC(=S)N(Cc1ccccc1)Cc1cccnc1)NC1CCCC1,0,1.2,94,-2,6,100,/,/,/
Cc1cc(Nc2cccc([N+](=O)[O-])c2)n2c(nc3ccccc32)c1C#N,-9,1,101,80*,8,32,73*,46*,55*
CC(C)OP(=O)(OC(C)C)C(NC(=O)c1ccc(Br)cc1)c1ccccc1 (stereo unspecified),0,0.63,99,0,1,102,/,/,/
COCCn1c(C)cc(C(=O)COC(=O)c2n[nH]c3ccccc23)c1C,98,0.87,74,83*,29,34,51*,23*,-20
COc1ccc(-n2c(-c3ccccc3)nnc2-c2ccc(Cl)cc2)cc1,14,1.1,98,-2,2,108,/,/,/
Clc1ccccc1Nc1nnc(-c2ccncc2)s1,160*,4.2*,131*,60*,-35,50,36,20*,-73
CC(C)Sc1ncnc2c1oc1ccccc12,-1,1.2,103,8,-3,95,/,/,/
COc1ccccc1C(=O)Nc1nc(-c2ccc(S(=O)(=O)N3CCOCC3)cc2)cs1,-18,0.28,76,76*,25,37,74*,20*,20*
N#Cc1c(NC(=O)c2ccccc2)sc2c1CCCCC2,198*,3.8*,136*,52*,-20,58,5,-25,-147
Clc1ccc(OCCN2CCN(c3ncnc4sccc34)CC2)cc1,-15,0.59,74,89*,29,30,88*,34*,23*
Cc1cccc(NC(=S)NNC(=O)c2csc3c2CCCC3)c1,92,1.9,115,19,-16,88,/,/,/
Cc1ccc2nc(NC(=O)C3CCCN3C(=O)OC(C)(C)C)sc2c1 (stereo unspecified),3,1.3,109,15,-10,92,/,/,/
Cc1ccc(CNc2ncc(-c3ccccc3)n2C)o1,25,1,110,5,-12,102,/,/,/
CC(C)(C)C1CCc2onc(C(=O)NC3CCCC3)c2C1 (stereo unspecified),-1,1,101,18,-2,88,/,/,/
N#Cc1cc2c(nc1S(=O)(=O)Cc1ccccc1)CCCC2,5,1.5,91,16,7,89,/,/,/
